Measurements published in ChEMBL document CHEMBL2413010, “Design and synthesis of 2-phenyl-1,4-dioxa-spiro[4.5]deca-6,9-dien-8-ones as potential anticancer agents starting from cytotoxic spiromamakone A” (Eur J Med Chem, 2013).
pIC50: −log10 of the molar value.

system: HeLa; test: Ratio of spiromamakone A IC50 to compound IC50 for human HeLa cells assessed as cell survival after 48 hrs by WST-8 method; format: functional; conditions: not given

| SMILES | Ratio IC50 |
| --- | --- |
| O=C1C=C[C@@]2(C=C1Cl)OC[C@@H](c1ccc(I)cc1)O2 (mixture of isomers) | 15 |

system: HeLa; test: Cytotoxicity against human HeLa cells assessed as cell survival after 48 hrs by WST-8 method; format: functional, cell-based; conditions: Homo sapiens, HeLa, 48 h
Summary of the method: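 HeLa cells grown in DMEM with 10% FBS, penicillin and streptomycin at 37 °C, 5% CO2. Cells seeded at 1.0 × 10³ per well and left overnight, then exposed for 48 h to compounds in DMSO at various concentrations, with DMSO as negative control. WST-8 added for 1 h at 37 °C; formazan read at 450 nm. IC50 taken as concentration giving 50% cell survival.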

| SMILES | pIC50 |
| --- | --- |
| O=C1C=CC(=O)C12C(O)C=CC21Oc2cccc3cccc(c23)O1 (configuration not stated) | 5.66 |
| O=C1C=C[C@@]2(C=C1Cl)OC[C@@H](c1ccc(I)cc1)O2 (mixture of isomers) | 6.85 |
| O=C1C=CC2(C=C1)OCC(c1ccc(-c3cnccc3Cl)cc1)O2 (racemic) | 5.89 |
| O=C1C=CC2(C=C1)OCC(c1ccc(-c3cccc(Cl)c3)cc1)O2 (racemic) | 5.85 |
| O=C1C=CC2(C=C1)OCC(c1ccc(-c3cccc(C(=O)O)c3)cc1)O2 (racemic) | 5.51 |
| O=C1C=CC2(C=C1)OCC(c1ccc(-c3ccc(C(=O)O)cc3)cc1)O2 (racemic) | 5.77 |
| COC(=O)c1cccc(-c2ccc(C3COC4(C=CC(=O)C=C4)O3)cc2)c1 (racemic) | 5.82 |
| COC(=O)c1ccc(-c2ccc(C3COC4(C=CC(=O)C=C4)O3)cc2)cc1 (racemic) | 5.59 |
| CCCOC(=O)c1cccc(-c2ccc(C3COC4(C=CC(=O)C=C4)O3)cc2)c1 (racemic) | 6.10 |
| CCCOC(=O)c1ccc(-c2ccc(C3COC4(C=CC(=O)C=C4)O3)cc2)cc1 (racemic) | 6.09 |
| O=C1C=CC2(C=C1)OCC(c1ccc(-c3cccc(C(F)(F)F)c3)cc1)O2 (racemic) | 6.10 |
| O=C1C=CC2(C=C1)OCC(c1ccc(-c3ccccc3OCc3ccccc3)cc1)O2 (racemic) | 6.02 |
| CN(C)c1ccc(-c2ccc(C3COC4(C=CC(=O)C=C4)O3)cc2)cc1 (racemic) | 5.46 |
| CS(=O)(=O)c1ccc(-c2ccc(C3COC4(C=CC(=O)C=C4)O3)cc2)cc1 (racemic) | 5.77 |
| CC(=O)Nc1ccc(-c2ccc(C3COC4(C=CC(=O)C=C4)O3)cc2)cc1 (racemic) | 6.05 |
| COC(=O)c1cc(-c2ccc(C3COC4(C=CC(=O)C=C4)O3)cc2)ccc1F (racemic) | 5.74 |
| O=C1C=CC2(C=C1)OCC(c1ccc(-c3cccnc3)cc1)O2 (racemic) | 5.82 |
| O=C1C=CC2(C=C1)OCC(c1ccc(-c3ccncc3)cc1)O2 (racemic) | 5.35 |
| O=C1C=CC2(C=C1)OCC(c1ccc(-c3cncnc3)cc1)O2 (racemic) | 5.49 |
| O=C1C=CC2(C=C1)OCC(c1ccc(-c3ccoc3)cc1)O2 (racemic) | 5.60 |
| O=C1C=CC2(C=C1)OCC(c1ccc(-c3ccsc3)cc1)O2 (racemic) | 5.60 |
| O=C1C=CC2(C=C1)OCC(c1ccc(-c3cnc4ccccc4c3)cc1)O2 (racemic) | 6.10 |
| O=C1C=C[C@@]2(C=C1Cl)OC[C@@H](c1ccc(-c3cccnc3)cc1)O2 (racemic) | 5.03 |

| SMILES | pIC50 |
| --- | --- |
| O=C1C=C[C@@]2(C=C1Cl)OC[C@@H](c1ccc(-c3ccncc3)cc1)O2 (racemic) | 5.64 |
| O=C1C=C[C@@]2(C=C1Cl)OC[C@@H](c1ccc(-c3cncnc3)cc1)O2 (racemic) | 5.34 |
| O=C1C=C[C@@]2(C=C1Cl)OC[C@@H](c1ccc(-c3cnc4ccccc4c3)cc1)O2 (racemic) | 5.57 |
| O=C1C=CC2(C=C1)OCC(c1ccc(Br)cc1)O2 (racemic) | 5.62 |
| O=C1C=CC2(C=C1)OCC(c1cccc(I)c1)O2 (racemic) | 5.80 |
| O=C1C=CC2(C=C1)OCC(c1ccc(I)cc1)O2 (racemic) | 5.96 |
| O=C1C=CC2(C=C1)OCC(c1cccc(-c3ccccc3)c1)O2 (racemic) | 5.85 |
| O=C1C=CC2(C=C1)OCC(c1cccc(-c3cccc(F)c3)c1)O2 (racemic) | 5.80 |
| O=C1C=CC2(C=C1)OCC(c1cccc(-c3ccc(F)cc3)c1)O2 (racemic) | 6.17 |
| O=C1C=CC2(C=C1)OCC(c1cccc(-c3cccc(Cl)c3)c1)O2 (racemic) | 5.74 |
| O=C1C=CC2(C=C1)OCC(c1cccc(-c3ccc(Cl)cc3)c1)O2 (racemic) | 6.07 |
| CS(=O)(=O)c1ccc(-c2cccc(C3COC4(C=CC(=O)C=C4)O3)c2)cc1 (racemic) | 6.10 |
| CC(=O)Nc1ccc(-c2cccc(C3COC4(C=CC(=O)C=C4)O3)c2)cc1 (racemic) | 6.06 |
| O=C1C=CC2(C=C1)OCC(c1cccc(-c3cnccc3Cl)c1)O2 (racemic) | 5.77 |
| O=C1C=CC2(C=C1)OCC(c1cccc(-c3ccco3)c1)O2 (racemic) | 5.49 |
| O=C1C=CC2(C=C1)OCC(c1cccc(-c3ccsc3)c1)O2 (racemic) | 6.04 |
| O=C1C=CC2(C=C1)OCC(c1cccc(-c3cccc4ccccc34)c1)O2 (racemic) | 5.89 |
| O=C1C=CC2(C=C1)OCC(c1cccc(-c3ccc4ccccc4c3)c1)O2 (racemic) | 5.89 |
| O=C1C=CC2(C=C1)OCC(c1cccc(-c3cnc4ccccc4c3)c1)O2 (racemic) | 5.62 |
| O=C1C=CC2(C=C1Cl)OCC(c1ccc(Cl)cc1)O2 (racemic; form 2) | 5.57 |
| O=C1C=CC2(C=C1Cl)OCC(c1cccc(I)c1)O2 (racemic; form 2) | 5.80 |
| O=C1C=C[C@]2(C=C1Cl)OC[C@@H](c1ccc(I)cc1)O2 (relative stereo) | 5.62 |
| O=C1C=CC2(C=C1Cl)OCC(c1cccc(Br)c1)O2 (stereo in doubt) | 6.21 |

same assay, conditions: hela

| SMILES | pIC50 |
| --- | --- |
| O=C1C=CC2(C=C1Cl)OCC(c1ccc(Br)cc1)O2 (mixture of isomers) | 5.35 |
| O=C1C=CC2(C=C1Cl)OCC(c1cccc(Br)c1)O2 (racemic) | 6.19 |
| O=C1C=CC2(C=C1Cl)OCC(c1ccc(Cl)cc1)O2 (racemic; form 1) | 5.54 |
| O=C1C=CC2(C=C1Cl)OCC(c1cccc(I)c1)O2 (racemic; form 1) | 5.82 |
| O=C1C=CC2(C=C1Cl)OCC(c1ccc(Br)cc1)O2 (stereo in doubt) | 5.68 |
